Assay results: ChEMBL document CHEMBL5252539, “In vitro biological evaluation of new antimycobacterial salicylanilide-tuftsin conjugates” (Eur J Med Chem, 2017)
≈ marks a conversion by molar mass, not a printed value. Calls of active or inactive are those of the source. The rule behind the calls is not given here. *1 amine or outer side, *2 acyl side, *3 side chain or, on linkers, in order; H or OH if unused. Where a SMILES comes first, the peptide text is derived from it. [ ]: non-standard residue; d: D form. The star is where a group is joined. X4 = O=C(Nc1ccc(C(F)(F)F)cc1)c1cc(/C=N\OCC(=O)*)ccc1O; X1 = C/C(=N\OCC(=O)[*:2])c1ccc(N[*:1])cc1; Benzoyl(5-Br-2-OH) = O=C(c1cc(Br)ccc1O)*; Palmitoyl = CCCCCCCCCCCCCCCC(=O)*; Decanoyl = CCCCCCCCCC(=O)*

Columns and labels:
[1] = Selectivity index, ratio of IC50 for cytostatic activity against human MONO-MAC-6 cells to MIC for antimycobacterial activity against Mycobacterium tuberculosis H37Rv ATCC 27294; format: toxicity, cell-based; settings: read-out: Selectivity Index
Outline: (§1)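 MTT assay on MonoMac6 or HepG2 cells after 24 h exposure, top concentration 200 µM. SI = IC50 (µM)/MIC (µM) against H37Rv from the 4-week Sula medium assay.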

[2] = system: Mycobacterium tuberculosis; experiment: Antimycobacterial activity against Mycobacterium tuberculosis H37Rv ATCC 27294 assessed as reduction in colony forming unit after 28 days by serial dilution method; format: functional, organism-based; settings: time 28.0 day
Outline: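 After the 4-week MIC incubation in Sula semisynthetic medium (pH 6.5), growth inhibition confirmed by plating on Löwenstein-Jensen solid medium and counting colony forming units.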

[3] = system: Mycobacterium tuberculosis; experiment: Antimycobacterial activity against Mycobacterium tuberculosis H37Rv ATCC 27294 assessed as reduction in bacterial growth after 21 days by serial dilution method; format: functional; settings: H37Rv ATCC 27294, 504 h, time 21 day
Outline: (§2)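 Broth MIC in Sula semisynthetic medium, pH 6.5; 4-week incubation, with 21-day values […] where indicated. Drug-free inoculated bacteria served as growth control. MIC also expressed as drug content (µg/mL) = MIC (µM) × average SAL molar mass × number of SAL per conjugate / 1000.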

[4] = system: Mycobacteroides abscessus; experiment: Antimycobacterial activity against Mycobacterium abscessus ATCC 19977 assessed as reduction in colony forming unit after 7 days by serial dilution method; format: functional, organism-based; settings: time 7.0 day
Outline: (§3)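 MIC determined in Sula semisynthetic medium, pH 6.5, 1 week incubation. Growth inhibition confirmed by plating on Löwenstein-Jensen solid medium and counting CFU. Bacteria inoculated without drug served as growth control.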

MONO-MAC-6 = experiment: Cytostatic activity against human MONO-MAC-6 cells assessed as reduction in cell viability incubated for 24 hrs by MTT assay; format: functional, cell-based; settings: MONO-MAC-6, 24 h
Outline: (§4)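 MTT viability assay after 24 h exposure of MonoMac6 human monocytic cells or HepG2 human hepatocellular carcinoma cells. Top concentration 200 μM. IC50 taken from dose-response curves as the concentration reducing viability to 50% of maximal.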

[5] = system: Mycobacterium tuberculosis; experiment: […] antimycobacterial activity against Mycobacterium tuberculosis H37Rv ATCC 27294 infected in human MONO-MAC-6 cells assessed as reduction in colony forming unit at 125 uM for 6 days by colony counting based analysis; format: functional, organism-based; settings: time 6.0 day
Outline: (§5)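 MonoMac6 monolayers infected with H37Rv, then treated with compound at 125 or 250 µM for 3 days. Treatment repeated with fresh compound solution for another 3 days. Intracellular bacteria quantified as CFU against untreated infected cells.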

[6] = Selectivity index, ratio of IC50 for cytostatic activity against human HepG2 cells to MIC for antimycobacterial activity against Mycobacterium tuberculosis H37Rv ATCC 27294; format: toxicity, cell-based; settings: read-out: Selectivity Index; outline: as §1
[7] = system: Mycobacterium tuberculosis; experiment: […] antimycobacterial activity against Mycobacterium tuberculosis H37Rv ATCC 27294 infected in human MONO-MAC-6 cells assessed as reduction in colony forming unit at 250 uM for 6 days by colony counting based analysis; format: functional, organism-based; settings: time 6.0 day; outline: as §5
HepG2 = experiment: Cytostatic activity against human HepG2 cells assessed as reduction in cell viability incubated for 24 hrs by MTT assay; format: functional, cell-based; settings: HepG2, 24 h; outline: as §4
[8] = Stability in rat liver lysosomal homogenate assessed as drug degradation at 50 uM and measured upto 24 hrs by HPLC-MS analysis; format: ADME, subcellular, Lysosome; settings: tissue homogenate
Outline: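 Conjugates incubated in rat liver lysosomal homogenate. Reaction mixtures sampled at 5 min, 1 h, 2 h, 4 h, 8 h and 24 h and analysed by HPLC-MS (chromatograms and mass spectra) to identify intact conjugate, fragments and cleavage sites.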

[9] = system: Mycobacteroides abscessus; experiment: Antimycobacterial activity against Mycobacterium abscessus ATCC 19977 assessed as reduction in bacterial growth after 7 days by serial dilution method; format: functional; settings: ATCC 19977, 168 h, time 7 day; outline: as §3
[10] = Cytotoxicity against mouse bone marrow derived macrophages assessed as reduction in cell viability incubated for 48 hrs by MTT assay; format: toxicity, cell-based, Macrophage
Outline: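 Murine bone marrow-derived macrophages exposed for 48 h, viability by MTT. Highest concentration tested 100 µM. IC50 taken from dose-response curves.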

[11] = Selectivity index, ratio of IC50 for cytotoxicity against mouse bone marrow derived macrophages to MIC for antimycobacterial activity against Mycobacterium tuberculosis H37Rv ATCC 27294; format: toxicity; settings: read-out: Selectivity Index
Outline: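 Murine bone marrow-derived macrophages exposed for 48 h, top concentration 100 µM. Viability read by MTT and IC50 taken from dose-response curves. SI = IC50/MIC against H37Rv.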

[12] = system: Mycobacterium tuberculosis; experiment: Antimycobacterial activity against Mycobacterium tuberculosis H37Rv ATCC 27294 assessed as reduction in bacterial growth after 28 days by serial dilution method; format: functional; settings: H37Rv ATCC 27294, 672 h, time 28 day; outline: as §2
[13] = Retention time of the compound by RP-HPLC analysis; format: physicochemical
Outline: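 Analytical RP-HPLC on a C18 column (5 μm, 100 Å, 4.6 × 150 mm). Eluent A 0.1% TFA in water, eluent B 0.1% TFA in acetonitrile-water 80:20. Gradient 0% B for 5 min, to 60% B at 15 min, to 100% B at 25 min. Flow 1 mL/min, detection at 220 nm.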

SMILES	selectivity ratio [1]	Activity [2]	MIC [3] [µM]	Activity [4]	IC50 (MONO-MAC-6) [µM]	Activity [5]	selectivity ratio [6]	Activity [7]	IC50 (HepG2) [µM]	Stability [8]	MIC [9] [µM]	IC50 at 48 h [10] [µM]	selectivity ratio [11]	MIC [12] [µM]	Retention_time [13] [min]
C/C(=N\OCC(=O)N[C@H](C(=O)O)[C@@H](C)O)c1ccc(NC(=O)c2cc(Br)ccc2O)cc1	> 0.5	Active	394 (≈ 200 µg/mL)	Active	> 200	Active	> 0.5	Active	> 200	–	–	–	–	–	–
CCCCCCCCCC(=O)NCCCC[C@H](NC(=O)[C@@H]1CCCN1C(=O)[C@H](CCCCN)NC(=O)[C@@H](NC(=O)CO/N=C(\C)c1ccc(NC(=O)c2cc(Br)ccc2O)cc1)[C@@H](C)O)C(=O)NCC(N)=O ({Benzoyl(5-Br-2-OH)}-[X1]TKPK(Decanoyl)G-NH2)	0.4	Active	186 (≈ 200 µg/mL)	Active	72.6	Active	0.3	Active	55.8	Unstable	186 (≈ 200 µg/mL)	–	–	–	–
CCCCCCCCCCCCCCCC(=O)NCCCC[C@H](NC(=O)[C@@H]1CCCN1C(=O)[C@H](CCCCN)NC(=O)[C@@H](NC(=O)CO/N=C(\C)c1ccc(NC(=O)c2cc(Br)ccc2O)cc1)[C@@H](C)O)C(=O)NCC(N)=O ({Benzoyl(5-Br-2-OH)}-[X1]TKPK(Palmitoyl)G-NH2)	0.3	Active	173 (≈ 200 µg/mL)	Active	53.8	Active	0.1	Active	23.2	Unstable	173 (≈ 200 µg/mL)	–	–	–	–
C[C@@H](O)[C@H](NC(=O)CNC(=O)[C@H](CCCCN)NC(=O)[C@@H]1CCCN1C(=O)[C@H](CCCCN)NC(=O)[C@@H](NC(=O)CNC(=O)[C@H](CCCCN)NC(=O)[C@@H]1CCCN1C(=O)[C@H](CCCCN)NC(=O)[C@@H](NC(=O)CNC(=O)[C@H](CCCCN)NC(=O)[C@@H]1CCCN1C(=O)[C@H](CCCCN)NC(=O)[C@@H](NC(=O)CO/N=C\c1ccc(O)c(C(=O)Nc2ccc(C(F)(F)F)cc2)c1)[C@@H](C)O)[C@@H](C)O)[C@@H](C)O)C(=O)N[C@@H](CCCCN)C(=O)N1CCC[C@H]1C(=O)N[C@@H](CCCCN)C(=O)NCC(N)=O (X4-TKPKGTKPKGTKPKGTKPKG-NH2)	> 2.4	Active	82.4 (≈ 200 µg/mL)	Active	> 200	Active	> 2.4	Active	> 200	–	41.2 (≈ 100 µg/mL)	–	–	–	–
C/C(=N\OCC(=O)NCC(=O)O)c1ccc(NC(=O)c2cc(Br)ccc2O)cc1	> 0.9	Active	215 (≈ 100 µg/mL)	Active	> 200	Active	> 0.9	Active	> 200	–	–	–	–	–	–
CC(=O)c1ccc(NC(=O)c2cc(Br)ccc2O)cc1	2.5	Active	–	Active	18.6	–	2.1	–	15.9	–	59.8 (≈ 20 µg/mL)	76.5	10.2	7.5 (≈ 2.51 µg/mL)	–
C/C(=N\OCC(=O)NCC(=O)N[C@@H](Cc1ccccc1)C(=O)N[C@@H](CC(C)C)C(=O)NCC(=O)N[C@H](C(=O)N[C@@H](CCCCN)C(=O)N1CCC[C@H]1C(=O)N[C@@H](CCCCN)C(=O)NCC(=O)N[C@H](C(=O)N[C@@H](CCCCN)C(=O)N1CCC[C@H]1C(=O)N[C@@H](CCCCN)C(=O)NCC(=O)N[C@H](C(=O)N[C@@H](CCCCN)C(=O)N1CCC[C@H]1C(=O)N[C@@H](CCCCN)C(=O)NCC(=O)N[C@H](C(=O)N[C@@H](CCCCN)C(=O)N1CCC[C@H]1C(=O)N[C@@H](CCCCN)C(=O)NCC(N)=O)[C@@H](C)O)[C@@H](C)O)[C@@H](C)O)[C@@H](C)O)c1ccc(NC(=O)c2cc(Br)ccc2O)cc1	0.6	–	–	–	86.6	–	0.8	–	112	Unstable	–	92.1	0.7	–	15.7
CCCCCCCCCCCCCCCC(=O)NCCCC[C@H](NC(=O)[C@@H]1CCCN1C(=O)[C@H](CCCCN)NC(=O)[C@@H](NC(=O)CNC(=O)[C@H](CCCCN)NC(=O)[C@@H]1CCCN1C(=O)[C@H](CCCCN)NC(=O)[C@@H](NC(=O)CNC(=O)[C@H](CCCCN)NC(=O)[C@@H]1CCCN1C(=O)[C@H](CCCCN)NC(=O)[C@@H](NC(=O)CO/N=C(\C)c1ccc(NC(=O)c2cc(Br)ccc2O)cc1)[C@@H](C)O)[C@@H](C)O)[C@@H](C)O)C(=O)NCC(=O)N[C@H](C(=O)N[C@@H](CCCCN)C(=O)N1CCC[C@H]1C(=O)N[C@@H](CCCCN)C(=O)NCC(N)=O)[C@@H](C)O ({Benzoyl(5-Br-2-OH)}-[X1]TKPKGTKPKGTKPK(Palmitoyl)GTKPKG-NH2)	0.3	Active	74.3 (≈ 200 µg/mL)	Active	20.9	Active	0.5	Active	40.4	Unstable	74.3 (≈ 200 µg/mL)	–	–	–	17.3
C/C(=N\OCC(=O)N[C@H](C(=O)N[C@@H](CCCCN)C(=O)N1CCC[C@H]1C(=O)N[C@@H](CCCCN)C(=O)NCC(=O)N[C@H](C(=O)N[C@@H](CCCCN)C(=O)N1CCC[C@H]1C(=O)N[C@@H](CCCCN)C(=O)NCC(N)=O)[C@@H](C)O)[C@@H](C)O)c1ccc(NC(=O)c2cc(Br)ccc2O)cc1 ({Benzoyl(5-Br-2-OH)}-[X1]TKPKGTKPKG-NH2)	> 1.1	Active	–	Active	> 200	Active	> 1.1	Active	> 200	Unstable	56 (≈ 80.1 µg/mL)	–	–	175 (≈ 250 µg/mL)	14.9
